Measured values collected from several papers.
Lines come from different studies, so protocols differ.
Target: 3-phosphoinositide-dependent protein kinase 1 (PDPK1, Homo sapiens, UniProt O15530)
One construct used (O15530 1-556): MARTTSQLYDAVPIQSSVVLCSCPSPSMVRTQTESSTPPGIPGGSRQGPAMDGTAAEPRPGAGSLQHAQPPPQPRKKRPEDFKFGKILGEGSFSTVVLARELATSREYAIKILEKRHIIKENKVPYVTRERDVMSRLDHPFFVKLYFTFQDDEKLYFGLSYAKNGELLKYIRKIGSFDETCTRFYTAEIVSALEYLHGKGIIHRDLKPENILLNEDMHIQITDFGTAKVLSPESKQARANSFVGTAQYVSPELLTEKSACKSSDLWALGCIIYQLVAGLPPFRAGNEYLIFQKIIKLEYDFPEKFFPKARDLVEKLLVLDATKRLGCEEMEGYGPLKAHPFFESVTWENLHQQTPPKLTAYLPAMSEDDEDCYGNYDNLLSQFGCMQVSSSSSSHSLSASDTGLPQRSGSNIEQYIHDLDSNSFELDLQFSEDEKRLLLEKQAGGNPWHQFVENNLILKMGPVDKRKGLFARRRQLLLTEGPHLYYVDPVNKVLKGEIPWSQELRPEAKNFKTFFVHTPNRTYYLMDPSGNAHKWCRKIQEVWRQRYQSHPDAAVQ

test	setting	remaining binding [%]	Structure (SMILES)
binding	1 µM	100	COc1ccnn2ncc(-c3ccnc(N(C)C)n3)c12
cell-free assay, competition with immobilised ligand	5 µM	90	FC(F)(F)Oc1cccc(-c2cnc3ccc(-c4ccncc4)nn23)c1
binding	1 µM	100	C[C@H]1CCN(c2nccc(-c3cnn4ncccc34)n2)C1
binding, competition with immobilised ligand	1 µM	51	CNC(=O)[C@@H]1CC[C@@H](n2c(-c3ccc4cnccc4c3)nc3ccc(C(=O)NCc4cccc(C(N)=O)c4)cc32)C1
cell-free assay, competition with immobilised ligand	10 µM	85	CNC(=O)c1cc(Oc2ccc(NC(=O)Nc3ccc(Cl)c(C(F)(F)F)c3)cc2)ccn1
cell-free assay, competition with immobilised ligand	5 µM	88	COc1ncc2cc3ccccc3nc2c1C#N
binding, competition with immobilised ligand	1 µM	78	O=C(c1ccc(Nc2ncc(Cl)c(-c3cc4ccccc4s3)n2)cc1)N1CCC(N2CCCC2)CC1
binding	1 µM	96	N[C@@H]1CCN(c2nccc(-c3cnn4ncccc34)n2)C1
cell-free assay, competition with immobilised ligand	0.1 µM	100	Cc1ccc(NC(=O)c2ccc(CN3CCN(C)CC3)cc2)cc1Nc1nccc(-c2cccnc2)n1
binding, competition with immobilised ligand	1 µM	91	Nc1ncc2c(n1)-c1c([nH]c3ccc(C#CC4CC4)cc13)CCCC2
cell-free assay, competition with immobilised ligand	0.1 µM	61	Cn1cc(Cl)c2c(Oc3c(F)cc(Nc4cc(Cl)nc(N)n4)cc3F)ccnc21
binding, competition with immobilised ligand	1 µM	100	O=C(NCCCN1CCOCC1)c1ccc(Nc2ncc(Cl)c(-c3ccc(Cl)s3)n2)cc1
binding	1 µM	98	c1cnn2ncc(-c3ccnc(N4CCC45COC5)n3)c2c1
cell-free assay, competition with immobilised ligand	1 µM	88	CNC(=O)Nc1ccc2c(c1)CC[C@@]21OC(=O)N(CC(=O)N(Cc2ccc(F)cc2)[C@@H](C)C(F)(F)F)C1=O
cell-free assay, competition with immobilised ligand	10 µM	100	CS(=O)(=O)CCNCc1ccc(-c2ccc3ncnc(Nc4ccc(OCc5cccc(F)c5)c(Cl)c4)c3c2)o1
binding, competition with immobilised ligand	50 nM	100	C[C@@H]1CN(c2ccc3ncc(-c4ccc5[nH]nc(C6CC6)c5c4)n3n2)C[C@H](C)O1
cell-free assay, competition with immobilised ligand	10 µM	93	CCN(CC)Cc1cc(Nc2ccnc3cc(Cl)ccc23)ccc1O

test	setting	remaining binding [%]	Structure (SMILES)
cell-free assay, competition with immobilised ligand	1 µM	100	C[C@H](c1ccc(F)cc1)N(Cc1cccc(C(=O)O)c1)C(=O)c1cnc2ccccc2c1
binding	1 µM	100	CN(CCCC(F)(F)F)c1nccc(-c2cnn3ncccc23)n1
cell-free assay, competition with immobilised ligand	0.1 µM	100	CCN(CC)CCNC(=O)c1c(C)[nH]c(/C=C2\C(=O)Nc3ccc(F)cc32)c1C
cell-free assay, competition with immobilised ligand	1 µM	100	COc1ccc2c(c1)O[C@@H](c1ccc(OC)c(OC)c1)C[C@H]2NC(=O)C1(c2ccc3c(c2)OC(F)(F)O3)CC1
cell-free assay, competition with immobilised ligand	10 µM	100	Cc1nc(Nc2ncc(C(=O)Nc3c(C)cccc3Cl)s2)cc(N2CCN(CCO)CC2)n1
cell-free assay, competition with immobilised ligand	1 µM	85	NS(=O)(=O)c1cc(NC(=O)C2(c3ccccc3Cl)CC2)ccc1Oc1cccc(Cl)c1
binding, competition with immobilised ligand	1 µM	100	COc1cnc(Nc2cccc(S(N)(=O)=O)c2)nc1N1CCN(c2ccccc2)C(=O)C1
cell-free assay, competition with immobilised ligand	1 µM	100	C[C@@]1(Cc2ccc(C#N)cc2)C(=O)N(c2cc(Cl)cc(Cl)c2)c2ncc(C(=O)NC3(c4nc(C5CCC5)no4)CC3)n21
binding, competition with immobilised ligand	1 µM	82	O=C(c1ccc(Nc2ncc(Cl)c(-c3ccc(Cl)s3)n2)cc1)N1CCC(N2CCCC2)CC1
cell-free assay, competition with immobilised ligand	10 µM	100	CN1CC[C@H](c2c(O)cc(O)c3c(=O)cc(-c4ccccc4Cl)oc23)[C@H](O)C1
binding, competition with immobilised ligand	1 µM	100	Cc1c(C(=O)O)cc(-c2ccc(C3CCNCC3)cc2)c2ccc(-c3ccc(C(F)(F)F)cc3)cc12
cell-free assay, competition with immobilised ligand	0.1 µM	100	Cc1c(-c2ccccc2)oc2c(C(=O)OCCN3CCCCC3)cccc2c1=O
binding	1 µM	100	CN(c1nccc(-c2cnn3ncccc23)n1)C1CC1
cell-free assay, competition with immobilised ligand	1 µM	96	O=C(NC[C@@H]1[C@H]2CN(C(=O)OCc3cc(C(F)(F)F)cc(C(F)(F)F)c3)C[C@@H]12)c1ccc2[nH]nnc2c1
binding, competition with immobilised ligand	1 µM	90	O=C(Nc1c[nH]nc1C(=O)NC1CCNCC1)c1cc(F)cc(F)c1
binding	1 µM	89	CC1CCCN1c1nccc(-c2cnn3ncccc23)n1 (stereo not drawn)
